Experimental data reported in ChEMBL document CHEMBL1914406, “Inhibitory effect of novel 5-O-acyl juglones on mammalian DNA polymerase activity, cancer cell growth and inflammatory response” (Bioorg Med Chem, 2011).
Calls of active or inactive are those of the source. No cut-off for these calls is given here.

How the values were obtained:
[1] = organism: Bos taurus; test: Inhibition of calf DNA polymerase alpha using poly(dA)/oligo(dT)18 (A/T = 2/1) and dTTP as the DNA template-primer and nucleotide substrate at 10 uM after 60 mins
Outline: (§1)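 Compound in DMSO, sonicated 30 s. Premixed 0 °C, 10 min with enzyme (0.05 units) in 50 mM Tris-HCl pH 7.5, 1 mM DTT, 50% glycerol, 0.1 mM EDTA, then added to standard reaction mixture. Template-primers: poly(dA)/oligo(dT)18 (2/1) for pols, oligo(dT)18 for TdT, poly(rA)/oligo(dT)18 for HIV-1 RT, with [3H]dTTP. 60 min at 37 °C (Taq 74 °C). Activity relative to no-inhibitor control; mean ± SE of three experiments.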

[2] = target: DNA polymerase iota (Mus musculus, UniProt Q6R3M4); test: Inhibition of C-terminal His6-tagged mouse DNA polymerase iota using poly(dA)/oligo(dT)18 (A/T = 2/1) and dTTP as the DNA template-primer and nucleotide substrate after 60 mins; outline: as §1
[3] = Inhibition of calf primase of DNA polymerase alpha; parameters: species or system Bos taurus
Outline: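 Calf primase of pol α and mouse IMP dehydrogenase type II measured by standard assays per manufacturer's specifications. Activity relative to no-compound control (100%).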

[4] = target: Deoxyribonuclease-1 (Bos taurus, UniProt P00639); test: Inhibition of bovine deoxyribonuclease I by agarose gel electrophoresis
[5] = target: DNA nucleotidylexotransferase (Bos taurus, UniProt P06526); test: Inhibition of calf thymus TdT using oligo(dT)18 (3'-OH) and dTTP as the DNA template-primer and nucleotide substrate after 60 mins; outline: as §1
[6] = target: T1, DNA polymerase lambda (Homo sapiens) (UniProt Q9UGP5); test: Inhibition of recombinant His-tagged human DNA polymerase lambda using poly(dA)/oligo(dT)18 (A/T = 2/1) and dTTP as the DNA template-primer and nucleotide substrate at 10 uM after 60 mins; outline: as §1
T1 sequence (whole entry): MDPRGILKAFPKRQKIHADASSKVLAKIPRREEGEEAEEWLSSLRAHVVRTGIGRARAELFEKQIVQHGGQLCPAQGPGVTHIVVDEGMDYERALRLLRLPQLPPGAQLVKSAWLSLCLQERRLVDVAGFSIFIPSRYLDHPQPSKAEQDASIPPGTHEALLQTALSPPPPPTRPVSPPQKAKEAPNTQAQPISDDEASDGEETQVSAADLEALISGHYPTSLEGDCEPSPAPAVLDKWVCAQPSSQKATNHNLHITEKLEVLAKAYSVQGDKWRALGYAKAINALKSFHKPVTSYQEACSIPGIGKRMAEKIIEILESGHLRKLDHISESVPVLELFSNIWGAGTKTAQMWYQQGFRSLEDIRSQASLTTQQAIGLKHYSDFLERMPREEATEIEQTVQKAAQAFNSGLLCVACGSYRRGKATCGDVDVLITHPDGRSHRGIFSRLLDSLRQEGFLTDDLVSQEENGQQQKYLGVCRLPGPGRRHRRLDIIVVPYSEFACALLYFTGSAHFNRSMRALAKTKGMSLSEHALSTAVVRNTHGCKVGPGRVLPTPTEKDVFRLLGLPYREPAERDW

[7] = tested on: Mus musculus; test: Antiinflammatory activity in mouse assessed as inhibition of TPA-induced mouse ear edema at 500 ug/ear administered 30 mins before TPA challenge measured after 7 hrs relative to untreated control; type: functional, organism-based
Outline: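 Compound (500 µg) applied to one mouse ear; 30 min later TPA (0.5 µg) applied to both ears. Edema scored after 7 h and expressed as percentage of edema. Mean ± SE, n = 6.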

[8] = Inhibition of human DNA polymerase epsilon using poly(dA)/oligo(dT)18 (A/T = 2/1) and dTTP as the DNA template-primer and nucleotide substrate after 60 mins; outline: as §1
[9] = organism: Homo sapiens; test: Inhibition of histidine-tagged human DNA polymerase gamma using bovine deoxyribonuclease 1-treated DNA and dNTP as the DNA template-primer and nucleotide substrate at 10 uM after 60 mins
[10] = target: DNA-directed DNA polymerase (Enterobacteria phage T4, UniProt P04415); test: Inhibition of T4 pol using poly(dA)/oligo(dT)18 (A/T = 2/1) and dTTP as the DNA template-primer and nucleotide substrate after 60 mins; parameters: species or system Tequatrovirus T4; outline: as §1
[11] = Inhibition of histidine-tagged human DNA polymerase gamma using poly(dA)/oligo(dT)18 (A/T = 2/1) and dTTP as the DNA template-primer and nucleotide substrate after 60 mins; outline: as §1
[12] = target: DNA polymerase eta (Homo sapiens, UniProt Q9Y253); test: Inhibition of C-terminal His6-tagged human DNA polymerase eta (amino acids 1 to 511) using poly(dA)/oligo(dT)18 (A/T = 2/1) and dTTP as the DNA template-primer and nucleotide substrate after 60 mins; outline: as §1
[13] = target: T2, DNA polymerase kappa (Homo sapiens) (UniProt Q9UBT6); test: Inhibition of C-terminal His6-tagged human DNA polymerase kappa (amino acids 1 to 560) using bovine deoxyribonuclease 1-treated DNA and dNTP as the DNA template-primer and nucleotide substrate at 10 uM after 60 mins
T2 sequence (whole entry): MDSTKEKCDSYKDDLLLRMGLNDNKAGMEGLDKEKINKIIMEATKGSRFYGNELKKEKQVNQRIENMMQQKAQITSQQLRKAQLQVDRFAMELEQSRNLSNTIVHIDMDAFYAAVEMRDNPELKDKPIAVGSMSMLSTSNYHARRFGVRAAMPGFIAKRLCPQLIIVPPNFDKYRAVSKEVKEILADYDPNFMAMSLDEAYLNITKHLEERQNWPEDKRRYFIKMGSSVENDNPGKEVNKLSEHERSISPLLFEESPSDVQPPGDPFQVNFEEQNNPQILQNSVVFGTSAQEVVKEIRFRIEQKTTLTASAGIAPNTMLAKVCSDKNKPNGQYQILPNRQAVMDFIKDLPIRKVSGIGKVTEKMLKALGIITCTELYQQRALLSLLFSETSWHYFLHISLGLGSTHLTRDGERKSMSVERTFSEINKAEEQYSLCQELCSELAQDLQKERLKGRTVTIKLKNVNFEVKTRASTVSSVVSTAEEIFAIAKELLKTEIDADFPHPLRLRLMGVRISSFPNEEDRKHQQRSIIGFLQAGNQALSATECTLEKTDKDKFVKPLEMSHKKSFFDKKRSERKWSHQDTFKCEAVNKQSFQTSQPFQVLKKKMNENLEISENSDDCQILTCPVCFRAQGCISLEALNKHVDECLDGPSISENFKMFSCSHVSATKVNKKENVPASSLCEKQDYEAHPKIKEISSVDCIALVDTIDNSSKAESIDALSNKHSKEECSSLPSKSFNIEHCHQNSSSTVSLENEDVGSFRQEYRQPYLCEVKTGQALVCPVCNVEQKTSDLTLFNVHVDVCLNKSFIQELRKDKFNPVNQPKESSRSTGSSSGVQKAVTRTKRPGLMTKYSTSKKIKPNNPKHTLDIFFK

[14] = Inhibition of calf DNA polymerase alpha using poly(dA)/oligo(dT)18 (A/T = 2/1) and dTTP as the DNA template-primer and nucleotide substrate after 60 mins; parameters: species or system Bos taurus; outline: as §1

Sequence of Deoxyribonuclease-1 (P00639 whole entry): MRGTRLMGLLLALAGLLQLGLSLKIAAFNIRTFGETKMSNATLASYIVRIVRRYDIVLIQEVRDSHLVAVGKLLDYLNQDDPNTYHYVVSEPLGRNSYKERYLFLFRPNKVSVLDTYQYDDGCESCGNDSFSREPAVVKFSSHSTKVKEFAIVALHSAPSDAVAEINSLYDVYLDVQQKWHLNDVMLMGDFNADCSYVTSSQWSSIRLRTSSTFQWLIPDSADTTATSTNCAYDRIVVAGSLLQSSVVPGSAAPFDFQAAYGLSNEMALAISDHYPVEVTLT
Sequence of DNA nucleotidylexotransferase (P06526 whole entry): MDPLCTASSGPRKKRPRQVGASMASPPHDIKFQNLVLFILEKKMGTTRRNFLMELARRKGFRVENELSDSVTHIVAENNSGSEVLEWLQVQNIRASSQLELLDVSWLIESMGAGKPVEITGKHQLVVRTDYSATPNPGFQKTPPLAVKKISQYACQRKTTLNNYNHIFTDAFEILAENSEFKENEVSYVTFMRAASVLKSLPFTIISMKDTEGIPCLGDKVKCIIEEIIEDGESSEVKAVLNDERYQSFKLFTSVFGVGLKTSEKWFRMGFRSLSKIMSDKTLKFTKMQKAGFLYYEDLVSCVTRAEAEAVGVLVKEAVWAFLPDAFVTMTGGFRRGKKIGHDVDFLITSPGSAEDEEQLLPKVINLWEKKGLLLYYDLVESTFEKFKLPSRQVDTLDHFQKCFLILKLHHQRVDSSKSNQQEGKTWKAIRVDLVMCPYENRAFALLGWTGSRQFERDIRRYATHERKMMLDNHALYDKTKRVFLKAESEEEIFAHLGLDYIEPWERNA
Sequence of DNA polymerase iota (Q6R3M4 whole entry): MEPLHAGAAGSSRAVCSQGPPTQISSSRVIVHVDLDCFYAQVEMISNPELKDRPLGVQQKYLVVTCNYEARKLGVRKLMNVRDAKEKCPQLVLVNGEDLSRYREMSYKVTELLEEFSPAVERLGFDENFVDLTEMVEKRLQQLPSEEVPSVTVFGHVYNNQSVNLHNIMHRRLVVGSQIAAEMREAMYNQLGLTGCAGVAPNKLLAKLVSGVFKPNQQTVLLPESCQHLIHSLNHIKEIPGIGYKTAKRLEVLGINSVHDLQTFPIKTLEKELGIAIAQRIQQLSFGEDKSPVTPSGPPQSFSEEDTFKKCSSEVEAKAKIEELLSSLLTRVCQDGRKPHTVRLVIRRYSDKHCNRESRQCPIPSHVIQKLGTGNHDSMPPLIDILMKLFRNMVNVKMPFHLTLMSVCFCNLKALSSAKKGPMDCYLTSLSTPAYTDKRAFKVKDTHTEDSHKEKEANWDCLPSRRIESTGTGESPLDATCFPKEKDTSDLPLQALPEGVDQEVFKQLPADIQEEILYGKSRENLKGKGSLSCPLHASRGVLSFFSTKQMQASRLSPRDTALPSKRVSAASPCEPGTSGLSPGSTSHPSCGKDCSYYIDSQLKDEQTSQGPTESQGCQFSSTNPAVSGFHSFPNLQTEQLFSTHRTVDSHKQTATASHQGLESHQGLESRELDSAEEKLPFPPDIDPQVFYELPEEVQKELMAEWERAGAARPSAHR
Sequence of DNA polymerase eta (Q9Y253 whole entry, the tested form may be a part): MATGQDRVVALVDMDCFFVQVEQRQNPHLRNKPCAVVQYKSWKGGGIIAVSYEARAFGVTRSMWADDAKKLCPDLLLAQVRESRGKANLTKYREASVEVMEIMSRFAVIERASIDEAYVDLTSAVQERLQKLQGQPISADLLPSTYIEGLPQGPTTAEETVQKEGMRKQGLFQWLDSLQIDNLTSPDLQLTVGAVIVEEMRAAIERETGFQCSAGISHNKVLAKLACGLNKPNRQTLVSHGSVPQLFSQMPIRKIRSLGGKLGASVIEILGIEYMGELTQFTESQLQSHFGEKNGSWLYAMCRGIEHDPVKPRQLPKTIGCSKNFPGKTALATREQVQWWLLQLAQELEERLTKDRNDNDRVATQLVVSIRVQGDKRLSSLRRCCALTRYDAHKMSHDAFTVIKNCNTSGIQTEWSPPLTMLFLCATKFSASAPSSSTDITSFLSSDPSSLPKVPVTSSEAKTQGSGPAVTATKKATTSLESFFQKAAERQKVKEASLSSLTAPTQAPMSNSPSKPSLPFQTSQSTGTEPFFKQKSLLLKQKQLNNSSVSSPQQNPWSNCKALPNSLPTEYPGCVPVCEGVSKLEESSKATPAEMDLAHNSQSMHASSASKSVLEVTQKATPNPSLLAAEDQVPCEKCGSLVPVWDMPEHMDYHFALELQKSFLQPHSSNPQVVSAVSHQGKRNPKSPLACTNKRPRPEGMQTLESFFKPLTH
Sequence of DNA-directed DNA polymerase (P04415 whole entry): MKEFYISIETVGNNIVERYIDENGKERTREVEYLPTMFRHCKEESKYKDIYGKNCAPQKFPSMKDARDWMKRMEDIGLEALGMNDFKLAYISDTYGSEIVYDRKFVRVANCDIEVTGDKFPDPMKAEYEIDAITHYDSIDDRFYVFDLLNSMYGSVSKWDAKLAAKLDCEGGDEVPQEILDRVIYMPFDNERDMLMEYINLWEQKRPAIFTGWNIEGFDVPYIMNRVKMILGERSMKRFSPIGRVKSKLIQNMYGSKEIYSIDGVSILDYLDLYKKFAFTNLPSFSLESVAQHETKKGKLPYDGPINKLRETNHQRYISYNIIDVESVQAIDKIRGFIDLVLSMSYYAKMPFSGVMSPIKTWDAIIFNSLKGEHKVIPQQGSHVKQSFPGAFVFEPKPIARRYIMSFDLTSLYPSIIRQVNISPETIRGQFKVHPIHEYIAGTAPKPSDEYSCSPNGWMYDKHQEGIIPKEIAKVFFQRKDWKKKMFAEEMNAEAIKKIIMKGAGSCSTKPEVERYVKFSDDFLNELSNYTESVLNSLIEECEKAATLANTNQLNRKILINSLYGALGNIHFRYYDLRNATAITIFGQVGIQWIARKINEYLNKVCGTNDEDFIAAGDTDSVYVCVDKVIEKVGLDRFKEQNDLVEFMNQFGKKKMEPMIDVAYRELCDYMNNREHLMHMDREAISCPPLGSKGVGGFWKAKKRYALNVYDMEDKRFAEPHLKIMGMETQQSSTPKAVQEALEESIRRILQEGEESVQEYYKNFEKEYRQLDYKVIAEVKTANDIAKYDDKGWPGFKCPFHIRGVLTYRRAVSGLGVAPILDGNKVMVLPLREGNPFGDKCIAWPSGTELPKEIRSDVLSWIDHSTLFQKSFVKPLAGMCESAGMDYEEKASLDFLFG

| Compound | inhibition [1] | IC50 [2] [µM] | IC50 [3] [µM] | IC50 [4] [µM] | IC50 [5] [µM] | inhibition [6] | Activity [7] | IC50 [8] [µM] | inhibition [9] | IC50 [10] [µM] | IC50 [11] [µM] | IC50 [12] [µM] | inhibition [13] | IC50 [14] [µM] |
| --- | --- | --- | --- | --- | --- | --- | --- | --- | --- | --- | --- | --- | --- | --- |
| CCCCCCCCCCCC(=O)Oc1cccc2c1C(=O)C=CC2=O | Active | 7.1 | > 100 | > 100 | 8.4 | Active | Active | 6.6 | Active | > 100 | 6.5 | 6.9 | Active | 6.3 |
| CCCCCCCC/C=C\CCCCCCCC(=O)Oc1cccc2c1C(=O)C=CC2=O | Active | 8.7 | > 100 | > 100 | 11.9 | Active | Active | 0.7 | Active | > 100 | 0.72 | 8.4 | Active | 0.68 |
